Data: ChEMBL document CHEMBL1140473, “Novel potent macrocyclic inhibitors of the hepatitis C virus NS3 protease: use of cyclopentane and cyclopentene P2-motifs” (Bioorg Med Chem, 2007)
pEC50, pKi: −log10 of the molar value.

What was measured:
[1] = Inhibition of HCV 1a recombinant full length NS3/4A protease; design: species or system Hepatitis C virus subtype 1a
Procedure, shortened: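 Preincubated 30 min at room temperature, then started with 2 μM FRET substrate RET S1. Fluorescence (ex 355/em 500 nm) followed 20 min. IC50 by non-linear fit; Ki = IC50/(1+S/Km), assuming competitive inhibition.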

[2] = system: Hepatitis C virus; test: Antiviral activity against HCV 1b replicon in Huh7 cells after 48 hrs; assay type: functional, organism-based, Hepacivirus hominis; settings: genotype 1b, Huh-7, 48 h
Procedure, shortened: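 Huh-7 cells carrying a subgenomic genotype 1b replicon with firefly luciferase, kept under 0.5 mg/ml G418. Cells seeded at 1500 per well, dosed after 24 h with fivefold serial dilutions (DMSO ≤1% final), incubated 48 h, then lysed for luciferase read-out. EC50 is the concentration lowering luciferase signal 50% versus untreated control.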

[3] = Inhibition of human chymotrypsin
[4] = Inhibition of human elastase
[5] = biological target: Cathepsin B (Homo sapiens, UniProt P07858); test: Inhibition of human cathepsin B

| pKi [1] | pEC50 [2] | pKi [3] | pKi [4] | pKi [5] | SMILES |
| --- | --- | --- | --- | --- | --- |
| 7.36 | 5.66 |  |  |  | COc1ccc2c(O[C@@H]3C[C@H]4C(=O)N[C@]5(C(=O)O)C[C@H]5C=CCCCCN(C)C(=O)[C@@H]4C3)cc(-c3ccccc3)nc2c1 |
| < 5.00 | < 5.00 |  |  |  | COc1ccc2c(O[C@H]3CC4C(=O)N(NC(=O)OC(C)(C)C)CCCCCCC=C[C@@H]5C[C@@]5(C(=O)O)NC(=O)[C@@H]4C3)cc(-c3ccccc3)nc2c1 (stereo partly specified) |
| 7.51 | < 5.00 |  |  |  | COc1ccc2c(O[C@@H]3C[C@H]4C(=O)N[C@]5(C(=O)O)C[C@H]5C=CCCCCN(NC(=O)OC(C)(C)C)C(=O)[C@@H]4C3)cc(-c3ccccc3)nc2c1 |
| 8.66 | 5.36 |  |  |  | COc1ccc2c(O[C@H]3C[C@H]4C(=O)NCCCCC=C[C@@H]5C[C@@]5(C(=O)NS(=O)(=O)C5CC5)NC(=O)[C@@H]4C3)cc(-c3ccccc3)nc2c1 |
| 9.72 | 7.48 |  |  |  | COc1ccc2c(O[C@@H]3C[C@H]4C(=O)N[C@]5(C(=O)NS(=O)(=O)C6CC6)C[C@H]5C=CCCCCN(N)C(=O)[C@@H]4C3)cc(-c3ccccc3)nc2c1 |
| 6.96 | 5.35 |  |  |  | COc1ccc2c(O[C@H]3C=C4C(=O)N(N)CCCCC/C=C\[C@@H]5C[C@@]5(C(=O)O)NC(=O)[C@@H]4C3)cc(-c3ccccc3)nc2c1 |
| 6.92 | < 5.00 |  |  |  | COc1ccc2c(O[C@@H]3C[C@H]4C(=O)N[C@]5(C(=O)O)C[C@H]5/C=C\CCCCCN(N)C(=O)[C@@H]4C3)cc(-c3ccccc3)nc2c1 |
| 9.39 | 8.04 | < 5.30 | < 5.30 | 5.66 | COc1ccc2c(O[C@@H]3C[C@H]4C(=O)N[C@]5(C(=O)NS(=O)(=O)C6CC6)C[C@H]5C=CCCCCN(C)C(=O)[C@@H]4C3)cc(-c3ccccc3)nc2c1 |
| 6.15 | < 5.00 |  |  |  | COc1ccc2c(O[C@@H]3C[C@H]4C(=O)N[C@]5(C(=O)O)C[C@H]5/C=C\CCCCCN(NC(=O)OC(C)(C)C)C(=O)[C@@H]4C3)cc(-c3ccccc3)nc2c1 |
| 10.15 | 6.28 |  |  |  | COc1ccc2c(O[C@@H]3C[C@H]4C(=O)N[C@]5(C(=O)NS(=O)(=O)C6CC6)C[C@H]5C=CCCCCN(NC(=O)OC(C)(C)C)C(=O)[C@@H]4C3)cc(-c3ccccc3)nc2c1 |
| 6.89 | < 5.00 |  |  |  | COc1ccc2c(O[C@@H]3C[C@H]4C(=O)N[C@]5(C(=O)O)C[C@H]5/C=C\CCCN(NC(=O)OC(C)(C)C)C(=O)[C@@H]4C3)cc(-c3ccccc3)nc2c1 |
| < 5.00 | < 5.00 |  |  |  | COc1ccc2c(O[C@H]3CC4C(=O)N(N)CCCCCCC=C[C@@H]5C[C@@]5(C(=O)O)NC(=O)[C@@H]4C3)cc(-c3ccccc3)nc2c1 (stereo partly specified) |
| 6.59 | < 5.00 |  |  |  | COc1ccc2c(O[C@H]3C[C@H]4C(=O)NCCCCC=C[C@@H]5C[C@@]5(C(=O)O)NC(=O)[C@@H]4C3)cc(-c3ccccc3)nc2c1 |
| 8.22 | 5.12 |  |  |  | COc1ccc2c(O[C@@H]3C[C@H]4C(=O)N[C@]5(C(=O)O)C[C@H]5C=CCCCCN(N)C(=O)[C@@H]4C3)cc(-c3ccccc3)nc2c1 |
